Among the data in ChEMBL document CHEMBL3227985, “N-Alkylated 2-aminotetralins: central dopamine-receptor stimulating activity” (J Med Chem, 1979) are Activity and ED50 values, retold here.

A word on the ED50: it is the midpoint of the dose-response relation.

For series [1], the system named is Rattus norvegicus. Kind of series: Central serotonin receptor stimulating activity in Sprague-Dawley rat assessed as reduction in 5-HTP accumulation in limbic region of brain at 2 umol/kg, sc by spectrophotometric method. The series is classed as functional, organism-based. The settings on record: Limbic system. In outline:
(§1)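 Male Sprague-Dawley rats (200-350 g), reserpinized. Compounds dissolved in saline immediately before use, neutral pH, 10 mL/kg, given sc over a dose range. Aromatic-L-amino-acid decarboxylase inhibited (100 mg/kg). Dopa and 5-HTP accumulation measured spectrophotometrically in striatum, limbic forebrain and remaining hemispheral portions. ED50 = dose giving 50% of maximal reduction versus control portions, estimated from dose-response curves. Experiments run 9–12 a.m.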

Series [2] concerns Rattus norvegicus. In words: Central noradrenaline receptor stimulating activity in Sprague-Dawley rat assessed as reduction in DOPA accumulation in hemispheral portion of cerebrum at 2 umol/kg, sc by spectrophotometric method. The series is classed as functional, organism-based. In a few lines:
as §1

In series [3] the test system is Rattus norvegicus. In words: Toxicity in sc dosed Sprague-Dawley rat assessed as gross behaviour at ED50. The settings on record: in vivo. The series is classed as organism-based.
The test system of series [4] is Rattus norvegicus. In words: Central serotonin receptor stimulating activity in Sprague-Dawley rat assessed as reduction in 5-HTP accumulation in striatum of brain at 2 umol/kg, sc by spectrophotometric method. The series is classed as functional, organism-based. In a few lines:
as §1

Series [5] concerns Rattus norvegicus. In words: Central serotonin receptor stimulating activity in Sprague-Dawley rat assessed as reduction in 5-HTP accumulation in hemispheral portion of cerebrum at 2 umol/kg, sc by spectrophotometric method. The series is classed as functional, organism-based. In a few lines:
as §1

The test system of series [6] is Rattus norvegicus. Kind of series: Central dopamine receptor stimulating activity in Sprague-Dawley rat assessed as reduction in DOPA accumulation in limbic region of brain at 2 umol/kg, sc by spectrophotometric method. The series is classed as functional. The settings on record: Limbic system. In a few lines:
as §1

Structures are written as SMILES. Activity calls are given as the source filed them. The rule behind the calls is not given here.

For `CCCCNC1CCc2c(cccc2OC)C1.Cl` (configuration not stated), the outcome in the series on Rattus norvegicus [1], with Rattus norvegicus [2], with Rattus norvegicus [4] and in the series on Rattus norvegicus [5] was inactive. In the series with Rattus norvegicus [3], the Activity entry is on record as “Non-toxic”.
With `CCCN(C(C)C)C1CCc2c(cccc2OC)C1.Cl` (configuration not stated), the result with Rattus norvegicus [1], in the series on Rattus norvegicus [2], in the series with Rattus norvegicus [4] and in the series on Rattus norvegicus [5] was inactive. For the same molecule, the Activity result in the series on Rattus norvegicus [3] was “Non-toxic”.
As to `CCN(CC)C1CCc2c(cccc2OC)C1.Cl` (configuration not stated), the result in the series on Rattus norvegicus [1], in the series on Rattus norvegicus [2], with Rattus norvegicus [4] and in the series with Rattus norvegicus [5] was inactive. Moreover, the Activity result in the series with Rattus norvegicus [3] was “Non-toxic”.
In the case of `CCCCCN(C)C1CCc2c(cccc2OC)C1.Cl` (configuration not stated), the result in the series with Rattus norvegicus [1], in the series with Rattus norvegicus [2], with Rattus norvegicus [4] and in the series on Rattus norvegicus [5] was inactive. The Activity result in the series on Rattus norvegicus [3] is listed as “Non-toxic”.
Turning to `COc1cccc2c1CCC(N)C2.Cl` (configuration not stated), the result in the series on Rattus norvegicus [1], in the series on Rattus norvegicus [2], with Rattus norvegicus [4] and with Rattus norvegicus [5] was inactive. In addition, the Activity entry with Rattus norvegicus [3] is given as “Non-toxic”.
Consider `CCNC1CCc2c(cccc2OC)C1.Cl` (configuration not stated), for which the result in the series with Rattus norvegicus [1], in the series with Rattus norvegicus [2], with Rattus norvegicus [4] and in the series on Rattus norvegicus [5] was inactive. The Activity entry with Rattus norvegicus [3] is reported as “Non-toxic”.
`COc1cccc2c1CCC(NC(C)C)C2.Cl` (configuration not stated): the result in the series on Rattus norvegicus [1], in the series with Rattus norvegicus [2], in the series with Rattus norvegicus [4] and with Rattus norvegicus [5] was inactive. In the series with Rattus norvegicus [3], the Activity entry is listed as “Non-toxic”. Besides, in the series with Rattus norvegicus [6], the ED50 is more than 5 µmol/kg.
For `CCN(C)C1CCc2c(cccc2OC)C1.Cl` (configuration not stated), the result in the series with Rattus norvegicus [1], with Rattus norvegicus [2], in the series on Rattus norvegicus [4] and in the series with Rattus norvegicus [5] was inactive. The Activity entry in the series with Rattus norvegicus [3] is given as “Non-toxic”.
On to `COc1cccc2c1CCC(N1CCCCC1)C2.Cl` (configuration not stated), for which the result with Rattus norvegicus [1], with Rattus norvegicus [2], with Rattus norvegicus [4] and in the series with Rattus norvegicus [5] was inactive. Besides, the Activity entry with Rattus norvegicus [3] is reported as “Non-toxic”.
Consider `Br.NC1CCc2c(O)cccc2C1` (configuration not stated), for which the result in the series on Rattus norvegicus [1], with Rattus norvegicus [2], in the series with Rattus norvegicus [4] and in the series with Rattus norvegicus [5] was inactive. In addition, the Activity result with Rattus norvegicus [3] is reported as “Non-toxic”. Besides, in the series with Rattus norvegicus [6], the ED50 is more than 5 µmol/kg.
Turning to `COc1cccc2c1CCC(N(C)C)C2.Cl` (configuration not stated), the result in the series with Rattus norvegicus [1], in the series on Rattus norvegicus [2], in the series on Rattus norvegicus [4] and with Rattus norvegicus [5] was inactive. The Activity result in the series on Rattus norvegicus [3] is given as “Non-toxic”.
For `CCCCN(CCCC)C1CCc2c(cccc2OC)C1.Cl` (configuration not stated), the result in the series with Rattus norvegicus [1], in the series with Rattus norvegicus [2], in the series with Rattus norvegicus [4] and in the series with Rattus norvegicus [5] was inactive. For the same molecule, the Activity entry in the series on Rattus norvegicus [3] is “Non-toxic”.
Turning to `CCCCCNC1CCc2c(cccc2OC)C1.Cl` (configuration not stated), the outcome in the series on Rattus norvegicus [1], with Rattus norvegicus [2], in the series with Rattus norvegicus [4] and with Rattus norvegicus [5] was inactive. In addition, the Activity result with Rattus norvegicus [3] is reported as “Non-toxic”.
Turning to `CNC1CCc2c(cccc2OC)C1.Cl` (configuration not stated), the result in the series on Rattus norvegicus [1], in the series with Rattus norvegicus [2], in the series on Rattus norvegicus [4] and in the series with Rattus norvegicus [5] was inactive. Also, the Activity entry in the series on Rattus norvegicus [3] is reported as “Non-toxic”.
